Measured values as given in ChEMBL document CHEMBL3044702, “Synthesis and insecticidal activities of novel N-sulfenyl-N'-tert-butyl-N,N'-diacylhydrazines. 3. N-(alkyldithio), n-(aminothio), and N,N-dithio derivatives” (2008).
Converted amounts (≈) assume the structure as drawn.

Experiments:
Type in all cases: functional
Mythimna separata [1] = experiment: Larvicidal activity against fourth-instar larval stage of Mythimna separata (Oriental armyworm) in compound-pretreated corn leaves assessed as mortality at 2.5 mg/kg at 25 +/-1 degC measured after 4 days
In short: (§1)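 Insects were reared in the laboratory and tested at 25 ± 1 °C, with repeats as statistics required. Larvae were scored dead or alive. Mortality was corrected by Abbott's formula and expressed on a 0–100 scale, where 0 is no activity and 100 is total kill.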

Mythimna separata [2] = experiment: Larvicidal activity against fourth-instar larval stage of Mythimna separata (Oriental armyworm) in compound-pretreated corn leaves assessed as mortality at 5 mg/kg at 25 +/-1 degC measured after 4 days; in short: as §1
Mythimna separata [3] = experiment: Larvicidal activity against fourth-instar larval stage of Mythimna separata (Oriental armyworm) in compound-pretreated corn leaves assessed as mortality at 25 mg/kg at 25 +/-1 degC measured after 4 days; in short: as §1
Mythimna separata [4] = experiment: Larvicidal activity against fourth-instar larval stage of Mythimna separata (Oriental armyworm) in compound-pretreated corn leaves assessed as mortality at 10 mg/kg at 25 +/-1 degC measured after 4 days; in short: as §1
Mythimna separata [5] = experiment: Larvicidal activity against fourth-instar larval stage of Mythimna separata (Oriental armyworm) in compound-pretreated corn leaves assessed as mortality at 50 mg/kg at 25 +/-1 degC measured after 4 days; in short: as §1
Mythimna separata [6] = experiment: Larvicidal activity against fourth-instar larval stage of Mythimna separata (Oriental armyworm) in compound-pretreated corn leaves assessed as mortality at 200 mg/kg at 25 +/-1 degC measured after 4 days; in short: as §1
Mythimna separata [7] = experiment: Larvicidal activity against fourth-instar larval stage of Mythimna separata (Oriental armyworm) in compound-pretreated corn leaves assessed as mortality at 100 mg/kg at 25 +/-1 degC measured after 4 days; in short: as §1
Mythimna separata [8] = experiment: Larvicidal activity against fourth-instar larval stage of Mythimna separata (Oriental armyworm) in compound-pretreated corn leaves assessed as mortality at 30 mg/kg at 25 +/-1 degC measured after 4 days; in short: as §1
Mythimna separata [9] = experiment: Larvicidal activity against fourth-instar larval stage of Mythimna separata (Oriental armyworm) in compound-pretreated corn leaves assessed as mortality at 20 mg/kg at 25 +/-1 degC measured after 4 days; in short: as §1
Mythimna separata [10] = experiment: Larvicidal activity against fourth-instar larval stage of Mythimna separata (Oriental armyworm) in compound-pretreated corn leaves assessed as mortality at 40 mg/kg at 25 +/-1 degC measured after 4 days; in short: as §1
Plutella xylostella [11] = experiment: Larvicidal activity against second-instar larval stage of Plutella xylostella (diamondback moth) in cabbage leaves assessed as mortality at 25 +/-1 degC treated for 15 secs before larval infestation measured after 6 days by leaf-dip method; conditions: 144 h
In short: (§2)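 Leaf-dip assay on laboratory-reared diamondback moth larvae at 25 ± 1 °C. Fresh cabbage leaf disks 1.8 cm across were dipped in test solution for 15 s. Larvae were scored dead or alive, and mortality was corrected by Abbott's formula. Mortality-regression data were put through Finney probit analysis to give LC50 for the test compounds and the parent reference.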

Plutella xylostella [12] = experiment: Toxic ratio of RH-5992 LC50 to compound LC50 for second-instar larval stage of Plutella xylostella (diamondback moth) measured after 6 days by leaf-dip method; in short: as §2

SMILES | mortality at 2.5 mg/kg (Mythimna separata [1]) | mortality at 5 mg/kg (Mythimna separata [2]) | mortality at 25 mg/kg (Mythimna separata [3]) | mortality at 10 mg/kg (Mythimna separata [4]) | mortality at 50 mg/kg (Mythimna separata [5]) | mortality at 200 mg/kg (Mythimna separata [6]) | mortality at 100 mg/kg (Mythimna separata [7]) | mortality at 30 mg/kg (Mythimna separata [8]) | mortality at 20 mg/kg (Mythimna separata [9]) | mortality at 40 mg/kg (Mythimna separata [10]) | LC50 (Plutella xylostella [11]) | RatioLC50 (Plutella xylostella [12])
CCCCSSN(C(=O)c1ccc(Cl)cc1)N(C(=O)c1ccccc1)C(C)(C)C | 0% | 30% | 100% | 90% |  |  |  |  |  |  |  | 
CCc1ccc(CN(SNc2ccc(C)cc2)N(C(=O)c2cc(C)cc(C)c2)C(C)(C)C)cc1 | 100% |  |  |  |  |  |  |  |  |  |  | 
CCCCSSN(C(=O)c1ccc2c(c1C)OC(C)C2)N(C(=O)c1cc(C)cc(C)c1)C(C)(C)C (stereo not drawn) | 80% | 100% | 100% | 100% |  |  |  |  |  |  |  | 
Cc1cccc(C(=O)N(NC(=O)c2ccc(Cl)cc2)C(C)(C)C)c1 |  |  |  | 0% | 90% | 100% | 100% |  |  |  |  | 
CC(C)(C)N(C(=O)c1ccccc1)N(SSN(C(=O)c1ccc(Cl)cc1)N(C(=O)c1ccccc1)C(C)(C)C)C(=O)c1ccc(Cl)cc1 |  |  |  | 10% | 100% |  | 100% | 85% | 75% | 100% |  | 
Cc1cc(C)cc(C(=O)N(NC(=O)c2ccc(Cl)cc2)C(C)(C)C)c1 |  |  |  | 30% | 100% | 100% | 100% |  | 50% | 100% |  | 
CCOC(=O)CCN(Cc1ccccc1)SN(Cc1ccc(CC)cc1)N(C(=O)c1cc(C)cc(C)c1)C(C)(C)C | 100% |  |  |  |  |  |  |  |  |  |  | 
CCCSSN(C(=O)c1cccc(OC)c1C)N(C(=O)c1cc(C)cc(C)c1)C(C)(C)C | 100% | 100% | 100% | 100% |  |  |  |  |  |  |  | 
Cc1cc(C)cc(C(=O)N(NC(=O)c2ccc3c(c2C)OC(C)C3)C(C)(C)C)c1 (stereo not drawn) [FUXIAN] | 90% | 100% |  |  |  |  |  |  |  |  |  | 
Cc1cc(C)cc(C(=O)N(NC(=O)c2ccccc2)C(C)(C)C)c1 |  |  |  | 10% | 80% | 100% | 100% |  |  |  |  | 
CCc1ccc(CN(SNc2ccc(Cl)cc2)N(C(=O)c2cc(C)cc(C)c2)C(C)(C)C)cc1 | 0% | 80% | 100% | 90% |  |  |  |  |  |  |  | 
Cc1cc(C)cc(C(=O)N(N(SSN(C(=O)c2ccccc2)N(C(=O)c2cc(C)cc(C)c2)C(C)(C)C)C(=O)c2ccccc2)C(C)(C)C)c1 |  |  |  | 0% | 10% | 100% | 70% |  |  |  |  | 
CC(C)(C)N(C(=O)c1ccccc1)N(SSN(C(=O)c1ccccc1)N(C(=O)c1ccccc1)C(C)(C)C)C(=O)c1ccccc1 |  |  |  | 5% | 60% | 95% | 85% |  |  |  |  | 
Cc1cccc(C(=O)N(N(SSN(C(=O)c2ccc(Cl)cc2)N(C(=O)c2cccc(C)c2)C(C)(C)C)C(=O)c2ccc(Cl)cc2)C(C)(C)C)c1 |  |  |  | 0% | 100% | 100% | 100% |  |  |  |  | 
Cc1cccc(C(=O)N(NC(=O)c2ccccc2)C(C)(C)C)c1 |  |  |  | 0% | 30% | 100% | 50% |  |  |  |  | 
CCc1ccc(C(=O)N(SSN(C(=O)c2ccc(CC)cc2)N(C(=O)c2cc(C)cc(C)c2)C(C)(C)C)N(C(=O)c2cc(C)cc(C)c2)C(C)(C)C)cc1 |  |  |  | 10% | 100% | 100% | 100% | 100% | 95% | 100% |  | 
CC(C)(C)N(NC(=O)c1ccc(Cl)cc1)C(=O)c1ccccc1 [HALOFENOZIDE] | 10% | 70% |  | 0% | 100% | 100% | 100% | 95% | 85% | 100% |  | 
CCCSSN(C(=O)c1ccc(Cl)cc1)N(C(=O)c1ccccc1)C(C)(C)C | 0% | 20% | 100% | 80% |  |  |  |  |  |  |  | 
CCCCSSN(C(=O)c1ccc(CC)cc1)N(C(=O)c1cc(C)cc(C)c1)C(C)(C)C | 90% | 100% |  | 100% |  |  |  |  |  |  |  | 
Cc1cc(C)cc(C(=O)N(N(SSN(C(=O)c2ccc(Cl)cc2)N(C(=O)c2cc(C)cc(C)c2)C(C)(C)C)C(=O)c2ccc(Cl)cc2)C(C)(C)C)c1 |  |  |  | 0% | 60% | 100% | 90% |  |  |  |  | 
CC(C)(C)N(NC(=O)c1ccccc1)C(=O)c1ccccc1 [RH-5849] |  |  | 70% | 0% | 95% |  |  |  |  |  |  | 
CCc1ccc(C(=O)NN(C(=O)c2cc(C)cc(C)c2)C(C)(C)C)cc1 [TEBUFENOZIDE] | 55% | 95% |  | 75% | 100% | 100% | 100% | 100% | 100% | 100% | 56.9 µg/mL (≈ 161 µM) | 1
CCCSSN(C(=O)c1ccc2c(c1C)OC(C)C2)N(C(=O)c1cc(C)cc(C)c1)C(C)(C)C (stereo not drawn) | 100% | 100% | 100% | 100% |  |  |  |  |  |  |  | 
CCCSSN(C(=O)c1ccc(CC)cc1)N(C(=O)c1cc(C)cc(C)c1)C(C)(C)C | 100% | 100% |  | 100% |  |  |  |  |  |  |  | 
CCCCSSN(C(=O)c1cccc(OC)c1C)N(C(=O)c1cc(C)cc(C)c1)C(C)(C)C | 100% | 100% | 100% | 100% |  |  |  |  |  |  |  | 
Cc1cccc(C(=O)N(N(SSN(C(=O)c2ccccc2)N(C(=O)c2cccc(C)c2)C(C)(C)C)C(=O)c2ccccc2)C(C)(C)C)c1 |  |  |  | 0% | 10% | 100% | 50% |  |  |  |  | 
CCCCSSN(C(=O)c1ccccc1)N(C(=O)c1ccccc1)C(C)(C)C |  |  | 90% | 0% | 100% |  |  |  |  |  |  | 
CCCSSN(C(=O)c1ccccc1)N(C(=O)c1ccccc1)C(C)(C)C |  |  | 90% | 0% | 100% |  |  |  |  |  |  | 
